Screens deposited in PubChem BioAssay by several laboratories.
TCR-CD3 inh: inhibitors of human TCR-CD3 interaction | TAMRA-labeled TCR probe fluorescence, biochemical | inhibition, % at 9.4 µM | actives 0.37% (n = 360,000) | AID 651800; in the data active = inhibition above about 19%;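 also: recombinant mutant TCR 2C K166C tagged with TAMRA read by polarization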
eIF4H inh: inhibitors of RNA binding by human eIF4H. AID 2012. inhibition, % at 35 µM. actives 0.94% (n = 290,000). eIF4H fluorescence polarization binding assay;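 also: calls also rest on retests at 20 µM and on dose response follow-up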
MLLE-PAM2 inh: blocks PAM2 peptide binding to the PABP1 MLLE domain; P11940; actives 0.36% (n = 360,000); AID 588489; inhibition, % at 20 µM; GST-MLLE / FITC-PAM2 fluorescence polarization; in the data active = inhibition above about 35%, passing the limit was not always enough
RBBP9 inhibitor: blocks human serine hydrolase RBBP9; actives 0.2% (n = 220,000); AID 1515; recombinant RBBP9, FP-Rh probe fluorescence polarization; inhibition, % at 7.94 µM;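 active = inhibition above the campaign mean of all tested compounds plus 3 SD, cut at about 14% in these data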
Target sequence (O75884 whole entry, looked up): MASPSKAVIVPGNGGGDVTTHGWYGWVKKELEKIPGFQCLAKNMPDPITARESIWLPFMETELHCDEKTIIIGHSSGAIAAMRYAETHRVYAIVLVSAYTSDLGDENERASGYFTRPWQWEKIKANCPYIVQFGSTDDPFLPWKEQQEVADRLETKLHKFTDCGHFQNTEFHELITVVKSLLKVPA
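Assay system: recombinant human RBBP9; Reagent: Serine-hydrolase probe FP-Rh, 375 nM pre-mixing; Doses: 7.94 µM single dose, 0.794% DMSO; Incubation: 30 min then 45 min, 25 °C; Detection: fluorescence polarization (mP), excitation 525 nm, emission 598 nm; Evaluation: percent inhibition from mP, scaled between DMSO and no-protein wells.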
PABP polyA inh: PABP-poly(A) binding inhibition | PABP-poly(A) RNA binding, fluorescence polarization | calls only at 35 µM | actives 1% (n = 290,000) | AID 2014;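 also: calls also rest on retests at 20 µM and on dose response follow-up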
Each line names hits and unclear results; the compound was inactive in the other large screens. Hits are enriched below; roughly 1.6% of the tested compounds scored in any of these assays. Unless noted, no rule for the calls is given here.

COc1ccc(-n2c(Cc3cccn3C)nnc2SCC(=O)Nc2ccccc2)cc1	none
COC(=O)[C@]12C[C@H](CC(=O)N3CCN(C(=O)C4CC4)CC3)C(=O)N(Cc3ccc4c(c3)OCO4)C1=C[C@H](COCc1ccccc1)O[C@@H]2C	none (no result: eIF4H inh, MLLE-PAM2 inh, RBBP9 inhibitor, PABP polyA inh)
Cc1ccc(C)c(Nc2ncccc2C(=O)NCc2cccs2)c1	eIF4H inh inconclusive, PABP polyA inh active
COCC#Cc1cnc2c(c1)C(=O)N([C@@H](C)CO)C[C@H](C)[C@H](CN(C)C(=O)c1ccc3c(c1)OCO3)O2	none (no result: eIF4H inh, MLLE-PAM2 inh, RBBP9 inhibitor, PABP polyA inh)
O=C(O)Cc1csc(-c2ccccc2)n1	eIF4H inh 7.1
O=C(/C=C/c1cccc([N+](=O)[O-])c1)Nc1ccc(NC(=O)c2cccs2)cc1	PABP polyA inh active
CN(C(=O)CSc1nnc(-c2ccncc2)n1-c1ccccc1)C1CCS(=O)(=O)C1 (stereo not given)	none
C#CC1c2ccccc2CCN1CC=C (stereo not given)	none (no result: eIF4H inh, MLLE-PAM2 inh, RBBP9 inhibitor, PABP polyA inh)
COc1ccc(Sc2cccc(Cl)c2)c(C(=O)O)c1	none (no result: eIF4H inh, MLLE-PAM2 inh, RBBP9 inhibitor, PABP polyA inh)
CCOC(=O)c1c(/N=C/c2ccc(O)cc2O)sc2c1CCC2	eIF4H inh 65, PABP polyA inh active (no result: TCR-CD3 inh, MLLE-PAM2 inh)
CCN(CC)c1ccc(/C=C2\CCC(/C=C(/C#N)C(=O)Nc3ccccc3F)=C2N2CCOCC2)cc1	none (no result: eIF4H inh, RBBP9 inhibitor, PABP polyA inh)
CCN1CC2=C(OC(N)=C(C#N)C2c2cccs2)/C(=C\c2cccs2)C1 (stereo not given)	eIF4H inh 98, PABP polyA inh active
O=C(Sc1cccc2cccnc12)c1ccc(F)cc1	none (no result: MLLE-PAM2 inh)
COC(=O)\C(C(C)=O)=C(/C=C/C=C/N(C)C)N(C)C	eIF4H inh inconclusive, PABP polyA inh inconclusive
Cc1occc(=O)c1OC(=O)Nc1ccc(Cl)c(Cl)c1	TCR-CD3 inh 73
COCC1CN(CCc2ccc(F)cc2)S(=O)(=O)c2c(F)cccc2O1 (stereo not given)	none (no result: eIF4H inh, MLLE-PAM2 inh, RBBP9 inhibitor, PABP polyA inh)
O=Cc1cscc1[B-](F)(F)F	none (no result: eIF4H inh, MLLE-PAM2 inh, RBBP9 inhibitor, PABP polyA inh)
COC(=O)C1=CC(=O)N2CCN=C2S1	none (no result: eIF4H inh, MLLE-PAM2 inh, RBBP9 inhibitor, PABP polyA inh)
CCN1C(=O)[C@@H]2[C@@H](c3ccc(SC4CCCCC4)cc3)N3CCC[C@@]3(C(=O)OC)[C@@H]2C1=O	MLLE-PAM2 inh 40.2 (no result: eIF4H inh, RBBP9 inhibitor, PABP polyA inh)
O=S(=O)(c1ccc(C(F)(F)F)cc1)N1CCCc2nc(-c3ccc(F)cc3)ccc21	none (no result: eIF4H inh, MLLE-PAM2 inh, RBBP9 inhibitor, PABP polyA inh)
O=c1[nH]c2ccc(NC(=S)Nc3ccccc3Cl)cc2[nH]1	MLLE-PAM2 inh 38
COC(=O)[C@]12CCCCC=C1N(CCc1ccc(OC)c(OC)c1)C(=O)[C@H](CC(=O)NCc1cccs1)C2	none (no result: eIF4H inh, MLLE-PAM2 inh, RBBP9 inhibitor, PABP polyA inh)
CC1OC23CCCCC2C(C#N)(C(=N)O3)C1(C#N)C#N (stereo not given)	none
Nc1c(C(=O)Nc2ccccc2)sc2nc3c(c(-c4ccco4)c12)CCC3	eIF4H inh 84.3, PABP polyA inh active
Cc1nc(S/C(=C/c2ccc(-c3cc(Cl)ccc3C)o2)C(=O)O)n[nH]1	PABP polyA inh active
O[C@@H](Cc1ccccc1)[C@@H](/C=C/c1ccccc1)NCCc1ccccc1	none (no result: eIF4H inh, MLLE-PAM2 inh, RBBP9 inhibitor, PABP polyA inh)
NC(=O)c1c(NC(=O)Cn2nc(C(=O)O)c3ccccc3c2=O)sc2c1CCC2	eIF4H inh inconclusive, PABP polyA inh active
COC(=O)/C(C(C)=O)=C(/C=C/C=C/N(C)C)N(C)C	eIF4H inh 80, PABP polyA inh active
Cc1c(Cl)c([N+](=O)[O-])nn1CCCC(=O)O	eIF4H inh active
COc1cc2c(cc1OC)CN(C(=O)CCN1C(=O)C3CCCCC3C1=O)CC2 (stereo not given)	eIF4H inh 6.2, PABP polyA inh active
COC(=O)[C@]12C[C@H](CC(=O)N3CCN(C(=O)c4ccco4)CC3)C(=O)N(Cc3ccccc3)C1=C[C@H](C(C)C)O[C@@H]2C1CC1	none (no result: eIF4H inh, MLLE-PAM2 inh, RBBP9 inhibitor, PABP polyA inh)
O=C(CCl)Nc1c[nH]c(=O)[nH]c1=O	none
CN(CCO)c1nc(N)c2c(N)nc3c(c2c1C#N)CC(=O)N3C1CCCC1	eIF4H inh inconclusive, PABP polyA inh active (no result: TCR-CD3 inh, MLLE-PAM2 inh)
CCOC(=O)c1sc(NC(=O)C2CCCO2)c(C(=O)OC)c1C (stereo not given)	none (no result: TCR-CD3 inh, eIF4H inh, MLLE-PAM2 inh, PABP polyA inh)
O=S(=O)(CS(=O)(=O)c1ccc(Br)cc1)c1ccc(Br)cc1	none (no result: eIF4H inh, MLLE-PAM2 inh, RBBP9 inhibitor, PABP polyA inh)
NC(=O)NC(=O)COC(=O)c1ccc(Cl)c(S(=O)(=O)N(Cc2ccccc2)c2ccc(Cl)cc2)c1	PABP polyA inh active
O=C(O)CN1C(=O)/C(=C\c2cc(Br)ccc2OCc2ccc([N+](=O)[O-])cc2)SC1=S	eIF4H inh 67.9, PABP polyA inh active (no result: RBBP9 inhibitor)
Cc1cc(N=O)c(C)cc1O	none (no result: eIF4H inh, RBBP9 inhibitor, PABP polyA inh)
O=C(O)CCCNc1cc(N2CCC3(CC2)OCCO3)c2noc3c2c1C(=O)c1ccccc1-3	eIF4H inh 115.0, PABP polyA inh active (no result: TCR-CD3 inh, MLLE-PAM2 inh)
COC(=O)C1=C(C)N(Cc2ccccc2C(F)(F)F)C(=NCc2ccc(OC)cc2)NC1c1ccc(Cl)cc1 (stereo not given)	none (no result: eIF4H inh, MLLE-PAM2 inh, RBBP9 inhibitor, PABP polyA inh)
CCCCCCc1cc2cc(C(N)=O)c(=N)oc2cc1O	eIF4H inh 96.2, PABP polyA inh active (no result: TCR-CD3 inh, MLLE-PAM2 inh)
